# Rows were chosen to be rich in hits. Some 1.9% of all compounds tested hit in one or more screens of this group.
# MT stabilizer – stabilizes microtubules in HeLa cells. 200,000 tested, 0.83% active. % tubulin-high responders, % at 10 µM. HeLa tubulin immunostaining HCS, 24 h; share of cells brighter than vehicle mean+2SD;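 active = plate Z-score above 3 for both tubulin-high and condensed-nucleus cell shares, with cell loss under 80%, at 10 µM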;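 note: anti alpha tubulin signal scored within the nucleus-defined area of each cell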
# ROMK primary – modulates human ROMK potassium channel activity. P48048. Tet-inducible ROMK, thallium flux fluorescence; actives lie on both sides. B-score at 10 µM. 130,000 tested, 2% active;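 active = signal ratio slope over the read window, or its plate-corrected B-score, at least 3 SD from the plate mean, either direction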;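 note: B-score of the F/F0 ratio slope over 7 to 12 s after thallium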
# Target sequence (P48048 whole entry, looked up): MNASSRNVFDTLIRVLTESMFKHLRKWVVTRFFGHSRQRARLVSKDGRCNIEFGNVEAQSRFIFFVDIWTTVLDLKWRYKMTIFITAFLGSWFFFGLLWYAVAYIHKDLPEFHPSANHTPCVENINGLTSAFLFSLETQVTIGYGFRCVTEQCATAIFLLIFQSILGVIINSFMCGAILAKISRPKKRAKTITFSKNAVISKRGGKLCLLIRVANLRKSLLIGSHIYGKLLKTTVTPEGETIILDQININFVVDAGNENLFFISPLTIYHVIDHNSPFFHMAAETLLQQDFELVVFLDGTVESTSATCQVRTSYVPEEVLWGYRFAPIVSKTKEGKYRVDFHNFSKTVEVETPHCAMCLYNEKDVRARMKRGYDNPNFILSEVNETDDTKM
# b-catenin transl – beta-catenin nuclear translocation modulation; AID 1665; HeLa beta-catenin nuclear translocation, immunofluorescence imaging; nuclear translocation activity, % at 5 µM; 190,000 tested, 0.3% active;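 active = nuclear translocation activity above 50% at 5 µM, with a well cell count of 50 or more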;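 note: per-cell ratio of nuclear to cytoplasmic median beta-catenin stain intensity; plate controls were DMSO negative control for no effect and GSK-3 inhibitor IX positive control for full effect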
#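 Assay system: human HeLa cells, native beta-catenin; doses: 5 µM primary, 0.02–20 µM confirmation; incubation: compound treatment 24 h, 37°C, 5% CO2; technique: fluorescence imaging of beta-catenin antibody stain plus DAPI; measure: % activation, nuclear-to-cytoplasmic median beta-catenin signal ratio per cell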
# The depositor's hits bear a star; x = not tested or not shown.
SMILES,MT stabilizer,ROMK primary,b-catenin transl
Cc1cccc(OCCSc2nc3c([nH]2)c(=N)ncn3Cc2ccccc2)c1,1,x,-1
Cc1nnc(SCC(=O)Nc2nc(-c3ccc(F)cc3)cs2)[nH]c1=O,4,-1.8,1
COC(=O)c1c(C)oc2ccc(N(C(=O)Oc3ccccc3)S(=O)(=O)c3ccc(Cl)c([N+](=O)[O-])c3)cc12,2,-0.0083,-1
Cc1ccc(NC2=C(CC(=O)O)C(c3ccccc3)N(c3ccc(C)cc3)C2=O)cc1 (centres undefined),12*,-0.0092,2
O=[N+]([O-])/C(C(Cl)=C(Cl)Cl)=C1\Nc2ccccc2O1,x,1.6,0
COc1ccc(Nc2ncnc3c2cnn3Cc2ccccc2)cc1OC,2,x,3
Cc1cc(Br)ccc1NC(=O)CN1C(=O)C2C3CC(c4ccccc4)C(C3)C2C1=O (centres undefined),3,x,6
COc1ccc(NS(=O)(=O)c2cc(C)ccc2C)cc1,59*,x,0
CC1CCC(C(=O)NC(C(=O)NCc2cccnc2)C(C)C)CC1 (centres undefined),2,0.09,x
CC1CCN(C(=O)c2ccc(CNc3c(N4CCCC4)c(=O)c3=O)cc2)CC1,x,-0.97,0
CCc1ccc(C(O)(c2ccccc2OC)C(CN2CCOCC2)c2ccccc2)cc1 (centres undefined),3,-0.14,0
C/C(=C\C=C(C#N)C#N)c1cc(C#N)c(N)o1,10,x,4
CCCCC[C@H](O)/C=C/[C@@H]1[C@@H](CCCCCCC(=O)O)[C@@H](O)C[C@H]1O,2,x,-2
O=C(CN1CCN(C/C=C/c2ccccc2)CC1)NC(=O)NC1CCCCC1,4,-1.6,0
C=CCOc1c(Cl)cc(CNc2ccc(C)c(Cl)c2)cc1OC,18*,2.3,146*
O=C1CC(N2CCc3ccccc32)C(=O)N1c1ccc(F)cc1 (centres undefined),2,0.96,0
Cc1ccc(/C=C/C(=O)CCC(=O)O)cc1,2,0.14,-2
O=c1[nH]c(CN2CCN(c3ccccc3)CC2)nc2scc(-c3ccccc3)c12,20*,-0.042,x
NC1=NC2(CCCCC2)N=C(Nc2ccc(F)cc2F)N1,2,x,1
COc1ccc(Cn2c(O)c(C=Nc3ccc(O)cc3)c3ccccc3c2=O)cc1,1,0.33,-1
COc1ccccc1-n1cnc2cc(NC(=O)c3ccco3)ccc21,52*,x,62*
COC(=O)c1ccc2c(c1)C(C)(C)C(/C=C/c1ccc(O)cc1)=[N+]2C,41*,x,41
N#CC1=C(N)c2ccccc2CC12CCCCC2,1,-0.76,-4
O=C(CSc1ncccn1)NC(=O)c1ccccc1,2,x,x
COc1ccccc1NC(=O)CN1CCN(Cc2ccccc2)CC1,2,x,x
SMILES,MT stabilizer,ROMK primary,b-catenin transl
COc1ccc(CCn2c(=O)c3cccnc3n(Cc3cccc([N+](=O)[O-])c3)c2=O)cc1OC,3,0.49,-2
Cc1ccc(-c2csc(NC(=S)NC(=O)/C=C/c3ccco3)n2)cc1,32*,x,31
N#C/C(=C\c1ccc(Cl)cc1)c1nc2ncccc2[nH]1,42*,-2.2,21
O=C(Cc1ccc(-c2ccccc2)cc1)NCc1ccccc1,6,1.2,55*
O=C(Nc1nccs1)C1CCN(S(=O)(=O)c2c(Cl)cccc2Cl)CC1,2,-2.1,-1
OCCNc1c2ccccc2nc2c(F)c(F)c(F)c(F)c12,2,x,56*
Cc1ccc(CSc2nccc(-c3c(C)nc4ccccn34)n2)cc1,x,x,55*
COC(=O)N/N=C(\C)c1ccc(Br)cc1,1,x,-2
CN1c2ccccc2C(C)(C)[C@]12C=Cc1cc(O)ccc1O2,31*,-1.8,0
O=C(NCc1ccco1)c1ccc(=O)[nH]n1,2,-0.34,-3
Cc1ccc(CNc2oc(-c3cccs3)nc2C#N)cc1,5,-0.003,0
O=c1[nH]c(C2CCN(S(=O)(=O)c3ccccc3)CC2)nc2c1nnn2Cc1ccccc1,6,x,-1
C=CCOc1ccc(/C=N/N2C(=O)C(CC(=O)Nc3ccc(F)cc3F)SC2=NC)cc1 (centres undefined),1,x,0
CCOC(=O)c1c(NS(=O)(=O)c2ccc(Br)cc2)sc2c1CCC2,3,3.1*,x
CC(C)CNC(=S)N1CCC(NC(=O)c2ccco2)CC1,5,1.6,-1
Cc1ccc(C(=O)CSc2nnc3c4ccccc4nc(C(C)(C)C)n23)cc1,26*,-0.099,0
O=C(Nc1ccc(Cl)cn1)c1ccc([N+](=O)[O-])o1,8.3*,-0.65,5
Cn1c(O)c(N=Nc2nc(-c3ccccc3)cs2)c2ccccc21,5,2.8*,x
COc1ccccc1-c1nc(C#N)c(NCCCn2ccnc2)o1,x,-2.4,-1
COc1ccc(C2C(C(=O)Nc3ccc(OC)c(OC)c3)c3ccccc3C(=O)N2C)cc1 (centres undefined),4,-0.046,-2
Cc1c(C(=O)Nc2ccccn2)oc2ccccc12,3,x,3
COc1cc(O)c(C(C)=O)c(CC(=O)O)c1,x,x,0
CCOC(=O)c1cnc2ccc(OCC)cc2c1NCc1ccccc1,2,0.12,1
Cc1ccc(CC(=O)NCCS(=O)c2ccc(C)cc2)cc1 (centres undefined),4,0.51,-2
CN1C(=O)C(CC(=O)O)S/C1=N\N=C\c1ccc(O)cc1O (centres undefined),x,x,0
SMILES,MT stabilizer,ROMK primary,b-catenin transl
O=C(c1ccc(CSc2nc3ccncc3[nH]2)cc1)N1CCN(c2cccc(Cl)c2)CC1,4,-3.5*,-1
COc1ccc(/C=N\NC(=O)c2cc(O)c(O)c(O)c2)cc1CN1CCN(c2ccc(F)cc2)CC1,4,x,6
CC(=O)c1c(N2CCCC2)[nH]c(-c2ccccc2)nc1=S,4,4.8*,x
CCN(c1ccccc1)S(=O)(=O)c1ccc(Cl)c(NC(=O)CSc2nnc(C)s2)c1,7,-0.087,0
O=C(CSc1nc2nn(-c3ccccc3)c(=O)c-2c2n1CCCCC2)NCCCc1ccccc1,2,-0.5,3
S=C1NC[C@H](Cc2ccccc2)N1CCc1cccc2ccccc12,x,x,-2
Cc1nn(-c2ccccc2)c(N2CCCC2)c1/C=C1\N=C(c2ccccc2)OC1=O,2,-0.35,-1
OCCNCCCOc1ccc(Cl)cc1Br,1,x,0
COc1cc(C=NCC2OCCc3ccccc32)cc(OC)c1 (centres undefined),3,-0.49,3
C=CCn1c(C)cc(C(=O)CN2NS(=O)(=O)c3ccccc3C2=O)c1C,8.6*,-0.38,2
Cc1onc(COc2ccccc2O)c1Br,5,x,0
CCOC(=O)c1ccc(C(=O)OCC)c(NC(=S)Nc2ccc([N+](=O)[O-])cc2OC)c1,3,x,0
O=C(Nc1cccc(C(=O)N2CCN(Cc3ccccc3)CC2)c1)c1ccccc1,2,x,-2
CCn1c2ccccc2c2cc(/C=N/NC(=O)c3cccc(C)c3)ccc21,30*,0.29,1
CCc1nc2ccccc2c(C(=O)OCC(=O)NC(=O)c2cccn2C)c1C,x,x,-3
COc1ccc(C2CC(=O)N3C(=C2C#N)SCC3(O)c2ccccc2)cc1 (centres undefined),3,x,-6
CCOC(=O)C1=C(N)n2c(s/c(=C\c3ccncc3)c2=O)=C(C(=O)OCC)C1c1ccncc1 (centres undefined),2,0.16,2
CCOC(=O)C1CCCN(S(=O)(=O)c2ccc(OC)c3ccccc23)C1 (centres undefined),11*,x,x

# Screens as filed in PubChem.
